ChEMBL document CHEMBL1122089, “Synthesis and biological activity of some very hydrophobic superagonist analogues of luteinizing hormone-releasing hormone” (1982)

Columns and labels:
Rattus norvegicus [1] = species: Rattus norvegicus; experiment: Suppression of estrus cyclicity in rat.; format: functional
Procedure, shortened: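 Adult female Sprague-Dawley rats (~160 g), groups of 10, 14:10 light/dark, food and water ad libitum. Compound in 0.1% BSA-saline vehicle given sc twice daily (0800, 1630 h), 0.1 or 0.2 mL/injection, 14 consecutive days; at least four doses at 2-fold dilutions; vehicle and positive controls. Daily vaginal lavage; percent of rats in persistent diestrus from day 4 plotted against log dose; ED50 in µg/injection.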

Rattus norvegicus [2] = species: Rattus norvegicus; experiment: Suppression of estrus cyclicity in rat relative to [D-Trp6, ProNHEt9].; format: functional

| SMILES | ED50 (Rattus norvegicus [1]) [µg] | Potency (Rattus norvegicus [2]) |
| --- | --- | --- |
| CCNC(=O)[C@@H]1CCCN1C(=O)[C@H](CCCN=C(N)N)NC(=O)[C@H](CC(C)C)NC(=O)[C@@H](Cc1ccc2ccccc2c1)NC(=O)[C@H](Cc1ccc(O)cc1)NC(=O)[C@H](CO)NC(=O)[C@H](Cc1cccc2ccccc12)NC(=O)[C@H](Cc1c[nH]cn1)NC(=O)[C@@H]1CCC(=O)N1 | 0.16 | 0.9 |
| CC(C)C[C@H](NC(=O)[C@@H](CC1CCCCC1)NC(=O)[C@H](Cc1ccc(O)cc1)NC(=O)[C@H](CO)NC(=O)[C@H](Cc1c[nH]c2ccccc12)NC(=O)[C@H](Cc1c[nH]cn1)NC(=O)[C@@H]1CCC(=O)N1)C(=O)N[C@@H](CCCN=C(N)N)C(=O)N1CCC[C@H]1C(=O)NCC(N)=O | 0.3 | 0.5 |
| CCNC(=O)[C@@H]1CCCN1C(=O)[C@H](CCCN=C(N)N)NC(=O)[C@H](CC(C)C)N(C)C(=O)[C@@H](Cc1ccc2ccccc2c1)NC(=O)[C@H](Cc1ccc(O)cc1)NC(=O)[C@H](CO)NC(=O)[C@H](Cc1c[nH]c2ccccc12)NC(=O)[C@H](Cc1c[nH]cn1)NC(=O)[C@@H]1CCC(=O)N1 | 0.12 | 1.8 |
| CC(C)C[C@H](NC(=O)[C@@H](Cc1c(F)c(F)c(F)c(F)c1F)NC(=O)[C@H](Cc1ccc(O)cc1)NC(=O)[C@H](CO)NC(=O)[C@H](Cc1c[nH]c2ccccc12)NC(=O)[C@H](Cc1c[nH]cn1)NC(=O)[C@@H]1CCC(=O)N1)C(=O)N[C@@H](CCCN=C(N)N)C(=O)N1CCC[C@H]1C(=O)NCC(N)=O | 0.12 | 1.2 |
| CC(C)C[C@H](NC(=O)[C@@H](Cc1ccc2ccccc2c1Br)NC(=O)[C@H](Cc1ccc(O)cc1)NC(=O)[C@H](CO)NC(=O)[C@H](Cc1c[nH]c2ccccc12)NC(=O)[C@H](Cc1c[nH]cn1)NC(=O)[C@@H]1CCC(=O)N1)C(=O)N[C@@H](CCCN=C(N)N)C(=O)N1CCC[C@H]1C(=O)NCC(N)=O | 0.15 | 1 |
| CC(C)C[C@H](NC(=O)[C@@H](Cc1ccc(-c2ccccc2)cc1)NC(=O)[C@H](Cc1ccc(O)cc1)NC(=O)[C@H](CO)NC(=O)[C@H](Cc1c[nH]c2ccccc12)NC(=O)[C@H](Cc1c[nH]cn1)NC(=O)[C@@H]1CCC(=O)N1)C(=O)N[C@@H](CCCN=C(N)N)C(=O)N1CCC[C@H]1C(=O)NCC(N)=O |  | 1.4 |
| CCNC(=O)[C@@H]1CCCN1C(=O)[C@H](CCCN=C(N)N)NC(=O)[C@H](CC(C)C)NC(=O)[C@@H](Cc1c[nH]c2ccccc12)NC(=O)[C@H](Cc1ccc(O)cc1)NC(=O)[C@H](CO)NC(=O)[C@H](Cc1c[nH]c2ccccc12)NC(=O)[C@H](Cc1c[nH]cn1)NC(=O)[C@@H]1CCC(=O)N1 | 0.14 | 1 |
| Cc1cc(C)c(C[C@@H](NC(=O)[C@H](Cc2ccc(O)cc2)NC(=O)[C@H](CO)NC(=O)[C@H](Cc2c[nH]c3ccccc23)NC(=O)[C@H](Cc2c[nH]cn2)NC(=O)[C@@H]2CCC(=O)N2)C(=O)N(C)[C@@H](CC(C)C)C(=O)N[C@@H](CCCN=C(N)N)C(=O)N2CCC[C@H]2C(=O)NCC(N)=O)c(C)c1 |  | 1.1 |
| CCNC(=O)[C@@H]1CCCN1C(=O)[C@H](CCCN=C(N)N)NC(=O)[C@H](CC(C)C)NC(=O)[C@@H](Cc1ccc2ccccc2c1)NC(=O)[C@H](Cc1ccc(O)cc1)NC(=O)[C@H](CO)NC(=O)[C@H](Cc1c[nH]c2ccccc12)NC(=O)[C@H](Cc1c[nH]cn1)NC(=O)[C@@H]1CCC(=O)N1 | 0.22 | 0.9 |
| CC(C)C[C@H](NC(=O)[C@@H](Cc1ccc(C(F)(F)F)cc1)NC(=O)[C@H](Cc1ccc(O)cc1)NC(=O)[C@H](CO)NC(=O)[C@H](Cc1c[nH]c2ccccc12)NC(=O)[C@H](Cc1c[nH]cn1)NC(=O)[C@@H]1CCC(=O)N1)C(=O)N[C@@H](CCCN=C(N)N)C(=O)N1CCC[C@H]1C(=O)NCC(N)=O | 0.11 | 1.4 |
| CC(C)C[C@H](NC(=O)[C@@H](Cc1ccc2ccccc2c1)NC(=O)[C@H](Cc1ccc(O)cc1)NC(=O)[C@H](CO)NC(=O)[C@H](Cc1c[nH]c2ccccc12)NC(=O)[C@H](Cc1c[nH]cn1)NC(=O)[C@@H]1CCC(=O)N1)C(=O)N[C@@H](CCCN=C(N)N)C(=O)N1CCC[C@H]1C(=O)NCC(N)=O | 0.07 | 1.9 |
| Cc1cc(C)c(C[C@@H](NC(=O)[C@H](Cc2ccc(O)cc2)NC(=O)[C@H](CO)NC(=O)[C@H](Cc2c[nH]c3ccccc23)NC(=O)[C@H](Cc2c[nH]cn2)NC(=O)[C@@H]2CCC(=O)N2)C(=O)N[C@@H](CC(C)C)C(=O)N[C@@H](CCCN=C(N)N)C(=O)N2CCC[C@H]2C(=O)NCC(N)=O)c(C)c1 | 0.07 | 2 |
| CCNC(=O)[C@@H]1CCCN1C(=O)[C@H](CCCN=C(N)N)NC(=O)[C@H](CC(C)C)NC(=O)[C@@H](CC(c1ccccc1)c1ccccc1)NC(=O)[C@H](Cc1ccc(O)cc1)NC(=O)[C@H](CO)NC(=O)[C@H](Cc1c[nH]c2ccccc12)NC(=O)[C@H](Cc1c[nH]cn1)NC(=O)[C@@H]1CCC(=O)N1 | 0.11 | 0.9 |
| COc1cc(C[C@@H](NC(=O)[C@H](Cc2ccc(O)cc2)NC(=O)[C@H](CO)NC(=O)[C@H](Cc2c[nH]c3ccccc23)NC(=O)[C@H](Cc2c[nH]cn2)NC(=O)[C@@H]2CCC(=O)N2)C(=O)N[C@@H](CC(C)C)C(=O)N[C@@H](CCCN=C(N)N)C(=O)N2CCC[C@H]2C(=O)NCC(N)=O)cc(OC)c1OC | 0.09 | 1.4 |
| CC(C)C[C@H](NC(=O)[C@@H](Cc1c2ccccc2cc2ccccc12)NC(=O)[C@H](Cc1ccc(O)cc1)NC(=O)[C@H](CO)NC(=O)[C@H](Cc1c[nH]c2ccccc12)NC(=O)[C@H](Cc1c[nH]cn1)NC(=O)[C@@H]1CCC(=O)N1)C(=O)N[C@@H](CCCN=C(N)N)C(=O)N1CCC[C@H]1C(=O)NCC(N)=O | 0.27 | 0.5 |
